Reference: ChEMBL document CHEMBL4396869, “Design and Synthesis of Selective Phosphodiesterase 4D (PDE4D) Allosteric Inhibitors for the Treatment of Fragile X Syndrome and Other Brain Disorders” (J Med Chem, 2019)
Activity calls are given as the source filed them. The rule behind the calls is not given here.

How the values were obtained:
[1] = Stability in rat liver microsomes assessed as parent compound remaining at 1 uM measured after 30 mins by LC-MS/MS analysis; format: ADME, Microsome; details: read-out: Stability
How it was run: (§1)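 Liver microsome stability run by a contract lab using standard protocols. Parent compound remaining measured after 30 min incubation.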

[2] = Permeability across apical to basal side in MDCK-MDR1 cells; format: ADME, cell-based, Canis lupus familiaris; details: dog
How it was run: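 Cellular permeability in MDCK-MDR1 cells, apical-to-basal and basal-to-apical, run by a contract lab using standard protocols. Efflux ratio taken as B-A/A-B.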

[3] = Vascular toxicity in dog measured for 90 days; parameters: species or system Canis lupus familiaris; details: in vivo, 2160 h
[4] = Oral bioavailability in C57Bl6 mouse; format: ADME, organism-based; details: in vivo
[5] = Cardiovascular toxicity in dog at 100 mg/kg, po; format: organism-based, Canis lupus familiaris; details: in vivo
[6] = target: Dual specificity calcium/calmodulin-dependent 3',5'-cyclic nucleotide phosphodiesterase 1B (Homo sapiens, UniProt Q01064); test: Inhibition of recombinant human full length N-terminal GST-tagged PDE1B expressed in baculovirus infected Sf9 insect cells using FAM-cAMP as substrate measured after 1 hr by fluorescence assay; details: sf9, 1 h
[7] = target: Dual specificity calcium/calmodulin-dependent 3',5'-cyclic nucleotide phosphodiesterase 1C (Homo sapiens, UniProt Q14123); test: Inhibition of recombinant human N-terminal GST-tagged PDE1C (2 to 634 residues) expressed in baculovirus infected Sf9 insect cells using FAM-cAMP as substrate measured after 1 hr by fluorescence assay; details: sf9, 1 h
Dual specificity calcium/calmodulin-dependent 3',5'-cyclic nucleotide phosphodiesterase 1C, sequence (Q14123 whole entry, the tested form may be a part): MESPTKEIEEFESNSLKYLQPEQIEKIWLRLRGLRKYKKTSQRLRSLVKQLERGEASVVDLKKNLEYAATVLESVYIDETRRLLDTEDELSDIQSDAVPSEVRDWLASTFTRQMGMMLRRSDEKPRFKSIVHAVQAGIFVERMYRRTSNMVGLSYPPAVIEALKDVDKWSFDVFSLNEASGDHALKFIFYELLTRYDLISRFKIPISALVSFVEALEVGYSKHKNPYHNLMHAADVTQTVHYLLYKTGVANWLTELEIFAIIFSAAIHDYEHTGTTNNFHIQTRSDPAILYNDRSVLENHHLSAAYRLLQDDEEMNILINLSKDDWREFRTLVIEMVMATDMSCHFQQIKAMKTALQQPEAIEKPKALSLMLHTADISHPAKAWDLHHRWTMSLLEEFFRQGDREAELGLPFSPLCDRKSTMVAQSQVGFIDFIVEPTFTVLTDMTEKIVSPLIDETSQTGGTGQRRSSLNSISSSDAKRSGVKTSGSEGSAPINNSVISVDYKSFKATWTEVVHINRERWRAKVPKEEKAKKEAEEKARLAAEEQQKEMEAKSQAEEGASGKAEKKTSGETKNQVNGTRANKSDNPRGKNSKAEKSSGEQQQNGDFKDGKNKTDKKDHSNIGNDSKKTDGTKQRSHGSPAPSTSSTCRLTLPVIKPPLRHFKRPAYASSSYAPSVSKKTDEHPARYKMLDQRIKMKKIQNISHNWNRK

[8] = Toxicity in dog assessed as weight loss at 100 mg/kg, po; format: organism-based, Canis lupus familiaris; details: in vivo
[9] = Protein binding in dog plasma; format: ADME, cell-free, Canis lupus familiaris; details: read-out: PPB
[10] = Inhibition of recombinant human His6-tagged PDE4D3 UCR1 S54D mutant expressed in baculovirus infected Sf9 insect cells using cAMP as substrate preincubated for 5 to 10 mins followed by substrate addition and measured for 10 mins by yeast myokinase/pyruvate kinase/lactate dehydrogenase-coupled fluorescence assay relative to control
[11] = Vascular toxicity in rat during 28 days study by microscopic analysis; details: in vivo, 672 h
[12] = target: 3',5'-cyclic-AMP phosphodiesterase 4C (Homo sapiens, UniProt Q08493); test: Inhibition of recombinant human full length N-terminal GST-tagged PDE4C1 expressed in baculovirus infected Sf9 cells using FAM-cAMP as substrate incubated for 60 mins by fluorescence assay; details: sf9, 1 h
3',5'-cyclic-AMP phosphodiesterase 4C, sequence (Q08493 whole entry): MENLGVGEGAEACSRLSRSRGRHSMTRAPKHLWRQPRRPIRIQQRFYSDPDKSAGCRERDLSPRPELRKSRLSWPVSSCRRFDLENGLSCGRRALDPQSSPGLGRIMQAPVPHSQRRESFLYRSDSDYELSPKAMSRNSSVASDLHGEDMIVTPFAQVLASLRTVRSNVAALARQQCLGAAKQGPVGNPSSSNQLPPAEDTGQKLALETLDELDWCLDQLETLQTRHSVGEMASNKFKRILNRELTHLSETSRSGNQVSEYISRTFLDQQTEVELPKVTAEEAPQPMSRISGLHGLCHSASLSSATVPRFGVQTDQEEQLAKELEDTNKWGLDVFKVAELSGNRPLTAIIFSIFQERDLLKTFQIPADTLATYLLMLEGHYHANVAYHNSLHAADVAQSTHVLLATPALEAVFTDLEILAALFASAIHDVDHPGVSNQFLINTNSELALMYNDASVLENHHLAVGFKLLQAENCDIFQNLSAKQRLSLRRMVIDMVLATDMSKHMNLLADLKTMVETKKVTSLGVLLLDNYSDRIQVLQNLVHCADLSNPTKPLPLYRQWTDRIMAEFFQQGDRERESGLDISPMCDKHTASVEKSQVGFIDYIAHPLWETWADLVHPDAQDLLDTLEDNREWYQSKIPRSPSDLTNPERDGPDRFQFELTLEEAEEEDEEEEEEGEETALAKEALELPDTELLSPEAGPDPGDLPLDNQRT

[13] = Vascular toxicity in dog during 90 days study by microscopic analysis; parameters: species or system Canis lupus familiaris; details: in vivo, 2160 h
[14] = Inhibition of recombinant human His6-tagged PDE4D7 UCR1 S129D mutant expressed in baculovirus infected Sf9 insect cells using cAMP as substrate preincubated for 5 to 10 mins followed by substrate addition and measured for 10 mins by yeast myokinase/pyruvate kinase/lactate dehydrogenase-coupled fluorescence assay relative to control
Cytochrome P450 2C9 = Cytochrome P450 2C9 (Homo sapiens, UniProt P11712); test: Inhibition of CYP2C9 (unknown origin) by fluorescence-based assay; format: ADME
Cytochrome P450 2C9, sequence (P11712 whole entry): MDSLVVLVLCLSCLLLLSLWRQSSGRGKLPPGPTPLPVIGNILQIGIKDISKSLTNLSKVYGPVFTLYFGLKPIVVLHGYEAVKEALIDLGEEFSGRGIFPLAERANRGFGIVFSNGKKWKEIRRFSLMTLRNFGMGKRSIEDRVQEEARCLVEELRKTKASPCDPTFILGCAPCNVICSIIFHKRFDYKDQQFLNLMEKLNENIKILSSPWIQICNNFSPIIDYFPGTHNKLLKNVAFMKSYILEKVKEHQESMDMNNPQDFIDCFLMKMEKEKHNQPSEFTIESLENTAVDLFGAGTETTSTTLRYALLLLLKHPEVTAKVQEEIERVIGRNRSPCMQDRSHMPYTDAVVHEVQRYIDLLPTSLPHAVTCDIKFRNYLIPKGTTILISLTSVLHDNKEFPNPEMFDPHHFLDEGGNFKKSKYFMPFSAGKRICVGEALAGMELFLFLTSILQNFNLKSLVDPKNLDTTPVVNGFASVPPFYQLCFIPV
How it was run: (§2)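 CYP inhibition run with a fluorescent substrate by a contract laboratory under standard protocols; IC50 reported.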

Cynomolgus monkey = test: Induction of emesis in cynomolgus monkey up to 50 mg/kg, po; format: organism-based, Macaca fascicularis; details: in vivo
[15] = Inhibition of recombinant human N-terminal GST-tagged PDE4D7 (2 to 748 residues) expressed in baculovirus infected Sf9 cells using FAM-cAMP as substrate incubated for 60 mins by fluorescence assay; details: sf9, 1 h
[16] = target: Voltage-gated inwardly rectifying potassium channel KCNH2 (Homo sapiens, UniProt Q12809); test: Inhibition of human ERG
[17] = Aqueous kinetic solubility of the compound in pH 7.4 PBS buffer at 100 uM measured after 1 hr; format: physicochemical; details: pH 7.4, 1 h
[18] = Inhibition of recombinant N-terminal GST-tagged full length human PDE4A1A expressed in baculovirus infected Sf9 cells using FAM-cAMP as substrate incubated for 60 mins by fluorescence assay; details: sf9, 1 h
[19] = target: T1, 3',5'-cyclic-AMP phosphodiesterase 4D (Homo sapiens, UniProt Q08499); test: Inhibition of recombinant human full length N-terminal GST-tagged PDE4D3 expressed in baculovirus infected Sf9 cells using FAM-cAMP as substrate incubated for 60 mins by fluorescence assay; details: sf9, 1 h
T1 sequence (Q08499 whole entry): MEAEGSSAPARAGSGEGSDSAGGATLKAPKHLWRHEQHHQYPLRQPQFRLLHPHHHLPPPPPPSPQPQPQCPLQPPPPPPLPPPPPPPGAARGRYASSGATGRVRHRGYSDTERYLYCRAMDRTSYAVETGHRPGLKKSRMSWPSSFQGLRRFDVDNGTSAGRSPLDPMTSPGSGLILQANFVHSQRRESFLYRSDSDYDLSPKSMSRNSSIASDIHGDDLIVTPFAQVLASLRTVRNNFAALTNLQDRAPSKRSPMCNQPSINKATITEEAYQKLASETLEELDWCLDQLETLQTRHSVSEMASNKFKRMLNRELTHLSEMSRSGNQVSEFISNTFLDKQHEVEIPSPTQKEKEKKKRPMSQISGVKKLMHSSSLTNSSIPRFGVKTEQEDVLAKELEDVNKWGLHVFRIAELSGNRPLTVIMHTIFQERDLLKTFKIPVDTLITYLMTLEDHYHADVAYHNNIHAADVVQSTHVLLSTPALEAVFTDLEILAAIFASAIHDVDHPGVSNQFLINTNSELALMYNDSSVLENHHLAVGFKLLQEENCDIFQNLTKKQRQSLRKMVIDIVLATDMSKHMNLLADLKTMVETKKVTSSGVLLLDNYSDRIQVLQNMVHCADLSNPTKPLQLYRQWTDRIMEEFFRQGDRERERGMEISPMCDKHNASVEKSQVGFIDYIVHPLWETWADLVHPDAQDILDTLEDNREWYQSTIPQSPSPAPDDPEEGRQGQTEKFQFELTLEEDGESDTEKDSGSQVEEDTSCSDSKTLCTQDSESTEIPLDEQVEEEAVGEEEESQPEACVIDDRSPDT

[20] = Toxicity in rat assessed as weight loss at 100 mg/kg, po; format: organism-based; details: in vivo
[21] = Toxicity in rat assessed as effect on CNS up to 60 mg/kg, po; format: organism-based; details: in vivo
[22] = target: T1, 3',5'-cyclic-AMP phosphodiesterase 4D; test: Inhibition of recombinant human N-terminal GST-tagged PDE4D2 (2 to 507 residues) expressed in baculovirus infected Sf9 cells using FAM-cAMP as substrate incubated for 60 mins by fluorescence assay; details: sf9, 1 h
[23] = target: High affinity 3',5'-cyclic-AMP phosphodiesterase 7A (Homo sapiens, UniProt Q13946); test: Inhibition of recombinant human N-terminal GST-tagged PDE7A2 (122 to end residues) expressed in baculovirus infected Sf9 cells using FAM-cAMP as substrate incubated for 60 mins by fluorescence assay; details: sf9, 1 h
[24] = Cmax in ICR mouse at 30 mg/kg, po; details: in vivo
[25] = target: 3',5'-cyclic-AMP phosphodiesterase 4B (Homo sapiens, UniProt Q07343); test: Inhibition of recombinant N-terminal GST-tagged full length human PDE4B1 expressed in baculovirus infected Sf9 cells using FAM-cAMP as substrate incubated for 60 mins by fluorescence assay; details: sf9, 1 h
3',5'-cyclic-AMP phosphodiesterase 4B, sequence (Q07343 whole entry): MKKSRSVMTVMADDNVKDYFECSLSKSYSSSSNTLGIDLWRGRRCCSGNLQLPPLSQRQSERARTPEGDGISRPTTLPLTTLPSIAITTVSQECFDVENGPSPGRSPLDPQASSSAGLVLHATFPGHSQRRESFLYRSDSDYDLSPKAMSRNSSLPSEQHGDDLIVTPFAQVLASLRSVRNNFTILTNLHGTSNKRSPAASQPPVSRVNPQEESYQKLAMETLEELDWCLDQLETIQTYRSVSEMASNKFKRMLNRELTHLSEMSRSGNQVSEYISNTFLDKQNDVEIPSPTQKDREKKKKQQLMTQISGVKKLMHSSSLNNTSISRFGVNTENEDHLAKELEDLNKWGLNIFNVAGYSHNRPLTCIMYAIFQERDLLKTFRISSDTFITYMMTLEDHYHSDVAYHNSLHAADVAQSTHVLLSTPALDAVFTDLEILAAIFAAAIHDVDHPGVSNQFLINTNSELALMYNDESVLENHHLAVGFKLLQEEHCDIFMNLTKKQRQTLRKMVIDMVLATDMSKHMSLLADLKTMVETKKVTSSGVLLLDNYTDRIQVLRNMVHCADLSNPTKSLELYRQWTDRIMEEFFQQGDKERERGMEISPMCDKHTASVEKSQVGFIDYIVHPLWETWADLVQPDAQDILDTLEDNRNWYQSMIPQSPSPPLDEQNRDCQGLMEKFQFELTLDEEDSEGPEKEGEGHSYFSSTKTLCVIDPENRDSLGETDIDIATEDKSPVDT

[26] = Toxicity in dog assessed as tremor at 100 mg/kg, po; format: organism-based, Canis lupus familiaris; details: in vivo
[27] = Toxicity in rat assessed as inappetence at 100 mg/kg, po; format: organism-based; details: in vivo
[28] = Stability in mouse liver microsomes assessed as parent compound remaining at 1 uM measured after 30 mins by LC-MS/MS analysis; format: ADME, Microsome; details: read-out: Stability; how it was run: as §1
Cytochrome P450 2C19 = Cytochrome P450 2C19 (Homo sapiens, UniProt P33261); test: Inhibition of […] (unknown origin) by fluorescence-based assay; format: ADME; how it was run: as §2
Cytochrome P450 2C19, sequence (P33261 whole entry): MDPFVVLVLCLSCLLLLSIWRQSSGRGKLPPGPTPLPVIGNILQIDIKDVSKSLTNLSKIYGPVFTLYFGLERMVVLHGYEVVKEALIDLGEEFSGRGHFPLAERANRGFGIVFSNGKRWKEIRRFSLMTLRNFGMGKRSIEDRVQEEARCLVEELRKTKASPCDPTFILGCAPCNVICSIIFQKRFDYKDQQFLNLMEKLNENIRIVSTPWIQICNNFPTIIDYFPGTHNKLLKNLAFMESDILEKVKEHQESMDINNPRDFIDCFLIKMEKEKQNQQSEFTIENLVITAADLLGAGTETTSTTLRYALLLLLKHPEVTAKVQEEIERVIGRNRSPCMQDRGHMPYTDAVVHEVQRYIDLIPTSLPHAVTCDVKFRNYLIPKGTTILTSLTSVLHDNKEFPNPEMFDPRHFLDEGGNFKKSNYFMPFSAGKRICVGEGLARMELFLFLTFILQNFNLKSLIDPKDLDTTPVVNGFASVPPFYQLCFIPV

[29] = target: T1, 3',5'-cyclic-AMP phosphodiesterase 4D; test: Inhibition of recombinant human His6-tagged PDE4D2 expressed in baculovirus infected Sf9 insect cells using cAMP as substrate preincubated for 5 to 10 mins followed by substrate addition and measured for 10 mins by yeast myokinase/pyruvate kinase/lactate dehydrogenase-coupled fluorescence assay relative to control; details: sf9, 10 min
[30] = target: cAMP and cAMP-inhibited cGMP 3',5'-cyclic phosphodiesterase 10A (Homo sapiens, UniProt Q9Y233); test: Inhibition of recombinant human full length N-terminal GST-tagged PDE10A2 expressed in baculovirus infected Sf9 cells using FAM-cAMP as substrate incubated for 60 mins by fluorescence assay; details: sf9, 1 h
cAMP and cAMP-inhibited cGMP 3',5'-cyclic phosphodiesterase 10A, sequence (Q9Y233 whole entry): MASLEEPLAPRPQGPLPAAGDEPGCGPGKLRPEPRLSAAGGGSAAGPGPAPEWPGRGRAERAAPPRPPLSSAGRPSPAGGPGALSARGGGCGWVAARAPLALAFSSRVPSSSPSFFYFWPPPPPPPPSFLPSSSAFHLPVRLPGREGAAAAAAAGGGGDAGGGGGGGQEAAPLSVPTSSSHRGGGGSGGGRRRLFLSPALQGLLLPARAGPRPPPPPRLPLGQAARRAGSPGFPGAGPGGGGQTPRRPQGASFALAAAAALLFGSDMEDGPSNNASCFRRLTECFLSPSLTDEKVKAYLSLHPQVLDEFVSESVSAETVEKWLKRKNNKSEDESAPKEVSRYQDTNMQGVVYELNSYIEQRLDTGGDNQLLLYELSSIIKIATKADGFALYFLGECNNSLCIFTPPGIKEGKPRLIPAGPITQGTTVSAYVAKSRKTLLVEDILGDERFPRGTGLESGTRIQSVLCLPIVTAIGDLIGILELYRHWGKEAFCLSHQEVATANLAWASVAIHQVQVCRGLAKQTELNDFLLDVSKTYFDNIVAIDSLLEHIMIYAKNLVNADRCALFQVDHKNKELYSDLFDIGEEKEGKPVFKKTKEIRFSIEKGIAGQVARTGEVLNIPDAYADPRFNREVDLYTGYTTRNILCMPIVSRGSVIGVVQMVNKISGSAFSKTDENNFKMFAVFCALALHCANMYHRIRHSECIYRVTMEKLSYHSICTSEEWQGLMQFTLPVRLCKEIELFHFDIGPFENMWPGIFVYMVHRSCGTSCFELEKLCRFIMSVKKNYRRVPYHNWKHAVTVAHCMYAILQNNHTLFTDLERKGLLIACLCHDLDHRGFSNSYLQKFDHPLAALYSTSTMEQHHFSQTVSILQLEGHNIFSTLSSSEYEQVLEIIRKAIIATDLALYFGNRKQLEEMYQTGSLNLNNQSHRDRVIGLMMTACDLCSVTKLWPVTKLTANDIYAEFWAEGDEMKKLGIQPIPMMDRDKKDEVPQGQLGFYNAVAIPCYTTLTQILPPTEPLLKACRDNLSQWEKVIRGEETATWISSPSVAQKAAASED

[31] = Inhibition of recombinant human His6-tagged PDE4D7 UCR1 S129D mutant expressed in baculovirus infected Sf9 insect cells using cAMP as substrate preincubated for 5 to 10 mins followed by substrate addition and measured for 10 mins in presence of BSA by yeast myokinase/pyruvate kinase/lactate dehydrogenase-coupled fluorescence assay

With O=C(O)Cc1ccc(Cc2cc(-c3cccc(Cl)c3)nc(C(F)(F)F)c2)cc1 [ZATOLMILAST] as the molecule, how does the remaining at 0.5 h, 1 µM [1] read?
Its remaining at 0.5 h, 1 µM is 88 to 100%.

And the permeability [2]?
The permeability was 53 ×10⁻⁶ cm/s.

And the Activity [3]?
The Activity was “Non-Toxic”.

What about the F [4] of the same molecule?
Its F is 82%.

What about the Activity [5] of the same molecule?
Its Activity is “Non-Toxic”.

And the “inhibition (INH)” value [6]?
The value was “Not Active”.

And the “inhibition (INH)” value [7]?
The value was “Not Active”.

What about the Activity [8] of the same molecule?
Its Activity is “Toxic”.

What about the fraction unbound [9] of the same molecule?
Its fraction unbound is 0.002 to 0.005.

What about the Imax [10] of the same molecule?
Its Imax is 89%.

What about the Activity [11] of the same molecule?
The Activity was “Non-Toxic”.

And the “inhibition (INH)” value [12]?
Its value is “Not Active”.

What about the Activity [13] of the same molecule?
The Activity was “Non-Toxic”.

And the Imax [14]?
Its Imax is 90.2%.

And the IC50 (Cytochrome P450 2C9)?
Its IC50 is over 51 µM.

What about the Activity (Cynomolgus monkey) of the same molecule?
Its Activity is “Non-Toxic”.

And the “inhibition (INH)” value [15]?
The value was “Not Active”.

And the IC50 [16]?
The IC50 was over 10 µM.

What about the Kinetic_solubility [17] of the same molecule?
The Kinetic_solubility was 95 µM.

What about the “inhibition (INH)” value [18] of the same molecule?
Its value is “Not Active”.

What about the “inhibition (INH)” value [19] of the same molecule?
Its value is “Not Active”.

And the Activity [20]?
Its Activity is “Toxic”.

And the Activity [21]?
The Activity was “Non-Toxic”.

And the “inhibition (INH)” value [22]?
The value was “Not Active”.

And the “inhibition (INH)” value [23]?
Its value is “Not Active”.

What about the Cmax [24] of the same molecule?
The Cmax was 11475 ng/mL.

And the “inhibition (INH)” value [25]?
The value was “Not Active”.

What about the Activity [26] of the same molecule?
The Activity was “Toxic”.

And the Activity [27]?
Its Activity is “Toxic”.

And the remaining at 0.5 h, 1 µM [28]?
The remaining at 0.5 h, 1 µM was 88 to 100%.

What about the IC50 (Cytochrome P450 2C19) of the same molecule?
The IC50 was 43 µM.

What about the “inhibition (INH)” value [29] of the same molecule?
Its value is “Not Active”.

And the “inhibition (INH)” value [30]?
The value was “Not Active”.

What about the inhibition [31] of the same molecule?
The inhibition was “Active”.
